ChEMBL document CHEMBL1240401, “Population pharmacokinetic comparison and pharmacodynamic breakpoints of ceftazidime in cystic fibrosis patients and healthy volunteers” (Antimicrob Agents Chemother, 2010)

Tests used:
[1] = Total clearance in cystic fibrosis patient at 2 gram, iv administered in 5 mins infusion; format: ADME, organism-based; conditions: human, in vivo
Procedure, shortened: (§1)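 Single-dose, single-centre, open, parallel-group trial in CF patients (n = 8) and healthy volunteers (n = 7). Each subject received 2 g ceftazidime by 5-min IV infusion; three CF patients received 1.5, 1 or 3 g instead. Venous plasma was sampled from 0 min to 12 h after the end of infusion. Drug was read at 275 nm (linear 0.6–200 mg/liter). Noncompartmental parameters were not body-size scaled.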

[2] = Volume of distribution at steady state in cystic fibrosis patient at 2 gram, iv administered in 5 mins infusion; format: ADME, organism-based; conditions: human, in vivo, read-out: Vdss; procedure, shortened: as §1
[3] = Cmax in cystic fibrosis patient at 2 gram, iv administered in 5 mins infusion; format: ADME, organism-based; design: route intravenous; conditions: human, in vivo; procedure, shortened: as §1
[4] = Terminal half life in cystic fibrosis patient at 2 gram, iv administered in 5 mins infusion; format: ADME, organism-based; conditions: human, in vivo, read-out: beta t1/2 (converted); procedure, shortened: as §1
[5] = Mean residence time in cystic fibrosis patient at 2 gram, iv administered in 5 mins infusion; format: ADME, organism-based; conditions: human, in vivo; procedure, shortened: as §1
[6] = Total clearance in healthy human subjects at 2 gram, iv administered in 5 mins infusion; format: ADME, organism-based; conditions: in vivo; procedure, shortened: as §1
Homo sapiens [7] = test: Volume of distribution at steady state in healthy human subjects at 2 gram, iv administered in 5 mins infusion; format: ADME, organism-based; conditions: in vivo; procedure, shortened: as §1
[8] = Cmax in healthy human subjects at 2 gram, iv administered in 5 mins infusion; format: ADME, organism-based; design: route intravenous; conditions: in vivo; procedure, shortened: as §1
[9] = Terminal half life in healthy human subjects at 2 gram, iv administered in 5 mins infusion; format: ADME, organism-based; conditions: in vivo, read-out: beta t1/2 (converted); procedure, shortened: as §1
[10] = Mean residence time in healthy human subjects at 2 gram, iv administered in 5 mins infusion; format: ADME, organism-based; conditions: in vivo; procedure, shortened: as §1
Homo sapiens [11] = test: fT>MIC in cystic fibrosis patient at 6 gram/70kg, iv administered as 2 mg/l infusion every 6 hrs; format: functional
Procedure, shortened: (§2)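 Monte Carlo simulation from the population PK model, using allometric scaling by fat-free mass. All regimens gave 6 g per 70 kg WT daily, as 30-min infusions q8h or q6h, prolonged 4–5-h infusions, or continuous infusion. Protein binding was assumed to be 11%, so only the non-protein-bound fraction counts. The PK-PD breakpoint was the MIC with target-attainment probability ≥90%.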

Homo sapiens [12] = test: fT>MIC in cystic fibrosis patient at 6 gram/70kg, iv administered as 1 mg/l infusion every 8 hrs; format: functional; procedure, shortened: as §2
Homo sapiens [13] = test: fT>MIC in healthy human subjects at 6 gram/70kg, iv administered as 4 mg/l infusion every 6 hrs; format: functional; procedure, shortened: as §2
Homo sapiens [14] = test: fT>MIC in healthy human subjects at 6 gram/70kg, iv administered as 3 mg/l infusion every 8 hrs; format: functional; procedure, shortened: as §2
Homo sapiens [15] = test: fT>MIC in cystic fibrosis patient at 6 gram/70kg, iv administered as 6 mg/l infusion every 6 hrs; format: functional; procedure, shortened: as §2
Homo sapiens [16] = test: fT>MIC in healthy human subjects at 6 gram/70kg, iv administered as 12 mg/l infusion every 6 hrs; format: functional; procedure, shortened: as §2
Homo sapiens [17] = test: fT>MIC in healthy human subjects at 6 gram/70kg, iv administered as 8 mg/l infusion every 8 hrs; format: functional; procedure, shortened: as §2
[18] = Total clearance in cystic fibrosis patient at […], iv administered 20 mins infusion; format: ADME, organism-based; conditions: human, in vivo
[19] = Total clearance in healthy human subjects at […], iv administered 20 mins infusion; format: ADME, organism-based; conditions: in vivo
[20] = Terminal half life in cystic fibrosis patient at […], iv administered 20 mins infusion; format: ADME, organism-based; conditions: human, in vivo, read-out: beta t1/2 (converted)
[21] = Terminal half life in healthy human subjects at […], iv administered 20 mins infusion; format: ADME, organism-based; conditions: in vivo, read-out: beta t1/2 (converted)
[22] = Renal clearance in cystic fibrosis patient; format: ADME, organism-based, Kidney; conditions: human, in vivo; read-out: CL_renal
[23] = Renal clearance in healthy human subjects; format: ADME, organism-based, Kidney; conditions: in vivo, read-out: CL_renal
[24] = Total clearance in cystic fibrosis patient; format: ADME, organism-based; conditions: human, in vivo
[25] = Total clearance in juveline to adult cystic fibrosis patient; format: ADME, organism-based; conditions: human, in vivo
Homo sapiens [26] = test: fT>MIC in cystic fibrosis patient at 6 gram/70kg, iv administered as 6 mg/l infusion

Q: For `CC(C)(O/N=C(\C(=O)N[C@@H]1C(=O)N2C(C(=O)[O-])=C(C[n+]3ccccc3)CS[C@H]12)c1csc(N)n1)C(=O)O` [CEFTAZIDIME], which clearance [1] is on record?
A: 89.5 mL/min

Q: What about the Vd [2] of the same compound?
A: 9.14 L

Q: And the Cmax [3]?
A: 445 µg/mL

Q: And the half-life [4]?
A: 1.48 h

Q: And the MRT [5]?
A: 1.54 h

Q: What about the clearance [6] of the same compound?
A: 110 mL/min

Q: What about the Vdss (Homo sapiens [7]) of the same compound?
A: 14.3 L

Q: What about the Cmax [8] of the same compound?
A: 210 µg/mL

Q: And the half-life [9]?
A: 1.94 h

Q: What about the MRT [10] of the same compound?
A: 2.1 h

Q: And the “fT>MIC” value (Homo sapiens [11])?
A: >=65%

Q: And the “fT>MIC” value (Homo sapiens [12])?
A: >=65%

Q: What about the “fT>MIC” value (Homo sapiens [13]) of the same compound?
A: >=65%

Q: And the “fT>MIC” value (Homo sapiens [14])?
A: >=65%

Q: And the “fT>MIC” value (Homo sapiens [15])?
A: >=40%

Q: What about the “fT>MIC” value (Homo sapiens [16]) of the same compound?
A: >=40%

Q: What about the “fT>MIC” value (Homo sapiens [17]) of the same compound?
A: >=40%

Q: And the clearance [18]?
A: 142 mL/min

Q: And the clearance [19]?
A: 101 mL/min

Q: And the half-life [20]?
A: 1.5 h

Q: What about the half-life [21] of the same compound?
A: 1.76 h

Q: And the CL renal [22]?
A: 125 mL/min

Q: What about the CL renal [23] of the same compound?
A: 100 mL/min

Q: What about the clearance [24] of the same compound?
A: 127 mL/min

Q: What about the clearance [25] of the same compound?
A: 133 mL/min

Q: And the “fT>MIC” value (Homo sapiens [26])?
A: >=40%
